The test system of one test is PLD. Briefly: PLD activity inhibition in A549 cells. It counts as cell-based. The following applies: read-out: IC50 for PLD inhibition.
The next test has as its system LLC lung cancer cells. Briefly: LLC tumor model in immune-deficient nude mice. It is filed as in vivo, mouse. The conditions noted are these: immune-deficient nude mice injected with LLC cells.
Test [1] deals with EGFR-RAS-mediated signaling pathways. In words: Immunoblot of RAS downstream molecules in EGF-stimulated A549 cells. It counts as cell-based. Summed up: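 Lysates made in passive buffer with protease and phosphatase inhibitor cocktail, boiled 5 min, then separated by SDS-PAGE and transferred to PVDF. Membranes blocked in TBS-T with 5% BSA and probed overnight at 4 °C for phospho- and total Akt, ERK and IκBα. HRP-conjugated secondary antibodies and chemiluminescence were used for detection.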
On the technique in general: A western blot detects proteins with antibodies after separation by electrophoresis.

The target in the next test is T1, PLD1 (Homo sapiens, UniProt Q13393).
T1 sequence (Q13393 1-1074): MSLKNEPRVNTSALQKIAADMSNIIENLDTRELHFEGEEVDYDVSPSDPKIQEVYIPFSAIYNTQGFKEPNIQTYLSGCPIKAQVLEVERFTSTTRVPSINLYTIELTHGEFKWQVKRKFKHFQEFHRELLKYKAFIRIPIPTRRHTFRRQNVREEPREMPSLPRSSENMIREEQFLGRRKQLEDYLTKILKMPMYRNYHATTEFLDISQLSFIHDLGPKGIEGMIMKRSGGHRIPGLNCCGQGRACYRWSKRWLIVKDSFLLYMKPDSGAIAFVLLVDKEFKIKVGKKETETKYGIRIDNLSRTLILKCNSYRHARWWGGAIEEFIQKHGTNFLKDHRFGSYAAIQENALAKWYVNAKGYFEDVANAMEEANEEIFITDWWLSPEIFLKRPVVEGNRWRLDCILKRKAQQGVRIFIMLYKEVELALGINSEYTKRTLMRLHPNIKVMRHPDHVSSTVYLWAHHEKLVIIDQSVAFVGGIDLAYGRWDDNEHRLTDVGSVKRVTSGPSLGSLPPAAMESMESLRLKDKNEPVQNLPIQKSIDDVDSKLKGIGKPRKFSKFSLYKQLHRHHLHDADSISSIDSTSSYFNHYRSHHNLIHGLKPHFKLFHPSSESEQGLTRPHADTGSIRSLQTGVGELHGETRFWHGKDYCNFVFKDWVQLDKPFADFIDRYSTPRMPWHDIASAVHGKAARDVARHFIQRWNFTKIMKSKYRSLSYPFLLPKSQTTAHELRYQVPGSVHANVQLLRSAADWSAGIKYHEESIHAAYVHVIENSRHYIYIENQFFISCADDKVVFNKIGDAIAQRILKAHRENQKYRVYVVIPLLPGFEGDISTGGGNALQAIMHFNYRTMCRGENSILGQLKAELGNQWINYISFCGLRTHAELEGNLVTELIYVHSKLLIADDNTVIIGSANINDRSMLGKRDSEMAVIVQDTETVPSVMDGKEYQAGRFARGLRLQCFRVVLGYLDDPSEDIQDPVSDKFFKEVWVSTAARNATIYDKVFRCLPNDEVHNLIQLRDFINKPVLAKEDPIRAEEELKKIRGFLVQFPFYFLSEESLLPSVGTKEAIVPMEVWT
In words: PLD activity in PLD1-overexpressing A549 cells. It counts as cell-based.

The test system of test [2] is A549 cells. Briefly: Ki67 staining proliferation assay. It counts as cell-based.
In the next test the test system is LLC mouse lung cells. Briefly: LLC lung cancer syngeneic model in C57BL/6 mice. It counts as in vivo. Summed up:
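Male C57BL/6 mice (6 weeks old) received 3 × 10^5 LLC cells in PBS subcutaneously in the flank. From day 7 they were randomised to vehicle PO daily or test compound 10 mg/kg PO every other day, for 3 weeks. Tumour IHC used citrate antigen retrieval, blocking with 0.3% H2O2 and 2.5% horse serum, primary antibodies overnight at 4 °C, HRP/ABC with DAB, and hematoxylin counterstain. CD163 was assessed by immunofluorescence.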

Test [3] relates to A549 cells. Briefly: Cell apoptosis assay. It is filed as cell-based. The conditions noted are these: flow cytometry and caspase-3 activity assay. An outline of the steps:
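Apoptosis detected by Annexin V-FITC staining and flow cytometry. For caspase-3, cells were grown to about 40% density and given test compound, or the inhibitor Ac-DEVD-CHO, at 10 μM for 48 h. After a PBS wash, 1 μM NucView 488 caspase-3 substrate was added for 30 min at RT, then 1 μM Hoechst 33342. Both fluorescences were read on a plate reader.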

The target of another test is T2, L425A mutant PLD1 (Homo sapiens, UniProt Q13393, L425A).
T2 sequence (Q13393 1-1036 isoform Q13393-2 L425A): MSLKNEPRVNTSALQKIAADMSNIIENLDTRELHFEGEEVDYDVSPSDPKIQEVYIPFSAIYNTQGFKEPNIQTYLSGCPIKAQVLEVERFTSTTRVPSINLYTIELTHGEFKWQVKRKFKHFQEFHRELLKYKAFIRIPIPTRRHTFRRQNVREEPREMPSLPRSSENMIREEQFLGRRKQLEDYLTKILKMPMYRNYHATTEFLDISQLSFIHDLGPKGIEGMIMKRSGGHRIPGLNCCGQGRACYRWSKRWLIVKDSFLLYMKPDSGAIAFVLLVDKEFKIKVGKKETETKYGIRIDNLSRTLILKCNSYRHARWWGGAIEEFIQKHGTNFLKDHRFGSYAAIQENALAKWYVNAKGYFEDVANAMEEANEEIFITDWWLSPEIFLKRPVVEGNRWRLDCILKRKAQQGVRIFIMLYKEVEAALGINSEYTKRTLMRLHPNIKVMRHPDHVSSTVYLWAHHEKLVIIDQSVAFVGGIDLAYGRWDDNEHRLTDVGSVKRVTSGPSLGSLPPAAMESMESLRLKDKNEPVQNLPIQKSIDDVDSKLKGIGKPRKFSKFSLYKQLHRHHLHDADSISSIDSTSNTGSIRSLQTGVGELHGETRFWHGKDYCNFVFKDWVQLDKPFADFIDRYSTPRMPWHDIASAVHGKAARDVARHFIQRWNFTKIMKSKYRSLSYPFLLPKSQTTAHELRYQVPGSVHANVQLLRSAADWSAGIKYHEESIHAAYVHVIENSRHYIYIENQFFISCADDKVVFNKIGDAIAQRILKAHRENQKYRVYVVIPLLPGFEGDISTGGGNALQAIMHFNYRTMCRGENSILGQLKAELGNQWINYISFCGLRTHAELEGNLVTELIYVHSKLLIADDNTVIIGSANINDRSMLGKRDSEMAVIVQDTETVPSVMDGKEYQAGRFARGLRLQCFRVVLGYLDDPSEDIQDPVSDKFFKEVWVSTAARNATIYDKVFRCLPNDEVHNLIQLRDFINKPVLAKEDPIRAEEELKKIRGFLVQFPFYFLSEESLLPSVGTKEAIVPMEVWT
Briefly: PLD activity assay in L425A mutant PLD1-transfected cells. It counts as cell-based.

The mark [4] stands for this setting: tumor tissue immunofluorescence.

“N-(3,5-Bis(trifluoromethyl)phenyl)-3-(1H-indol-3-yl)propanamide [3r]”: the IC50 (commonly the concentration at which inhibition is half-maximal) in the test with PLD was 1970 nM. Also, in the test on LLC lung cancer cells, the tumor formation result is “significantly suppressed”. Also, the “phospho-Akt, phospho-ERK, and phospho-IkBα levels” value in test [1] is “markedly reduced”. For the same substance, on PLD1, the PLD1 activity entry is on record as “selectively suppressed”. Further, the Ki67-positive proliferation entry in the test on A549 cells [2] was “significantly inhibited”. The tumor formation result in the test with LLC mouse lung cells (10 mg/kg PO every other day, C57BL/6, LLC) is “significantly attenuated”. In the test with LLC mouse lung cells (IHC), the “apoptosis in tumor tissue (active caspase 3 IHC)” value is given as “enhanced” and the “proliferation in tumor tissue (Ki67 IHC)” value is “reduced”. Moreover, in the test on LLC mouse lung cells (tumor tissue IHC), the “expression of ’eat-me’ signals (calreticulin)” value is “increased”; the “levels of RAS and downstream molecules (p-ERK, p-Akt, p-IKBα)” value is reported as “decreased”; the “levels of ’don’t eat-me’ signals (CD47, CD24, PD-L1)” value was “reduced”. In the test with LLC mouse lung cells (setting [4]), the “population of CD4^+ and IL-17^+ Th17 cells” value is “increased”; the “population of CD80^+ pro-inflammatory M1 macrophages” value is recorded as “increased”; the “population of CD163^+ anti-inflammatory M2 macrophages” value is “decreased”; the “population of cytotoxic CD8^+ T cells” value is “increased”. Also, in the test with LLC mouse lung cells (tumor-bearing mice vs vehicle), the “size and weight of the spleen” value is on record as “recovered”. Also, the “apoptosis of A549 cells” value with A549 cells [3] is given as “induced”. Moreover, on L425A mutant PLD1, the PLD activity result was “significantly suppressed”.

The values above are taken from article PMC11913021 (Journal of Medicinal Chemistry, 2024).
